Experimental data: ChEMBL document CHEMBL4368879, “Crystallographic and SAR analyses reveal the high requirements needed to selectively and potently inhibit SIRT2 deacetylase and decanoylase” (Medchemcomm, 2019)
pIC50: −log10 of the molar value. Active and inactive are the calls of the source. The rule behind the calls is not given here.

Experiments:
[1] = target: T1, NAD-dependent protein deacetylase sirtuin-2 (Homo sapiens) (UniProt Q8IXJ6); test: Inhibition of recombinant SIRT2 (unknown origin) using ETDK(Ca)AMC as substrate assessed as reduction in decanoylase activity at 100 uM after 2 hrs in presence of NAD+ by fluorescence assay relative to control
T1 sequence (whole entry): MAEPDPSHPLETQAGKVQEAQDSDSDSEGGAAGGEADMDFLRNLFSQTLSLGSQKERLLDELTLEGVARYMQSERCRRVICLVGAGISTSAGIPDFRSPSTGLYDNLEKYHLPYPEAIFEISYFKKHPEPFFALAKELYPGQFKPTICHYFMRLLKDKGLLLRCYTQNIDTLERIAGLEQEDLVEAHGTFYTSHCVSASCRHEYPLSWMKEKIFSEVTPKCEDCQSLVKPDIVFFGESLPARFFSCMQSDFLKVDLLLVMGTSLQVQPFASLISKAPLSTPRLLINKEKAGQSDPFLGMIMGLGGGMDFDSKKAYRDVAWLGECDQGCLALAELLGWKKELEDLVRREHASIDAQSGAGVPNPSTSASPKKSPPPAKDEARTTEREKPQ
Outline: (§1)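 Fluorogenic sirtuin assay in 25 mM Tris–HCl pH 8.0, 150 mM NaCl, 10% glycerol. Enzyme at 0.1 μM with 10 μM substrate (RLIK(Ac)AMC or ETDK(Ca)AMC) and 400 μM NAD+, 2 h at 25 °C with shaking. Reaction stopped with a trypsin plus 4 mM nicotinamide solution, then 30 min more at 25 °C. Fluorescence read on a plate reader.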

[2] = target: T1, NAD-dependent protein deacetylase sirtuin-2 (Homo sapiens); test: Inhibition of recombinant SIRT2 (unknown origin) using RLIK(Ac)AMC as substrate assessed as reduction in deacetylase activity at 100 uM after 2 hrs in presence of NAD+ by fluorescence assay relative to control; outline: as §1
[3] = target: T1, NAD-dependent protein deacetylase sirtuin-2 (Homo sapiens); test: Inhibition of recombinant SIRT2 (unknown origin) using ETDK(Ca)AMC as substrate assessed as reduction in decanoylase activity at 10 uM after 2 hrs in presence of NAD+ by fluorescence assay relative to control; outline: as §1
[4] = target: T1, NAD-dependent protein deacetylase sirtuin-2 (Homo sapiens); test: Inhibition of recombinant SIRT2 (unknown origin) using RLIK(Ac)AMC as substrate assessed as reduction in deacetylase activity at 10 uM after 2 hrs in presence of NAD+ by fluorescence assay relative to control; outline: as §1
[5] = target: NAD-dependent protein deacylase sirtuin-5, mitochondrial (Homo sapiens) (UniProt Q9NXA8); test: Inhibition of recombinant SIRT5 (unknown origin) using ETDK(Ca)AMC as substrate assessed as reduction in decanoylase activity after 2 hrs in presence of NAD+ by fluorescence assay; outline: as §1
Sequence of NAD-dependent protein deacylase sirtuin-5, mitochondrial (Homo sapiens) (Q9NXA8 37-310 limits assumed): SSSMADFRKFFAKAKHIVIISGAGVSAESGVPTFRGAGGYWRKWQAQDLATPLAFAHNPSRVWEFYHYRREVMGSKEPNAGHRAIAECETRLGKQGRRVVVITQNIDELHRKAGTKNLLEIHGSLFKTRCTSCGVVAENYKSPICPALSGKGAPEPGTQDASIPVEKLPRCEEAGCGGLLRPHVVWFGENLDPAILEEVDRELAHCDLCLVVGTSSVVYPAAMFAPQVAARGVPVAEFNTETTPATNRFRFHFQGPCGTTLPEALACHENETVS

[6] = target: NAD-dependent protein deacylase sirtuin-5, mitochondrial (Homo sapiens) (UniProt Q9NXA8); test: Inhibition of recombinant SIRT5 (unknown origin) using RLIK(Ac)AMC as substrate assessed as reduction in deacetylase activity after 2 hrs in presence of NAD+ by fluorescence assay; outline: as §1
[7] = target: T2, NAD-dependent protein deacetylase sirtuin-2 (Homo sapiens, UniProt Q8IXJ6); test: Inhibition of recombinant SIRT2 (unknown origin) using ETDK(Ca)AMC as substrate assessed as reduction in decanoylase activity after 2 hrs in presence of NAD+ by fluorescence assay; outline: as §1
T2 sequence (Q8IXJ6 whole entry): T1 sequence (whole entry)

[8] = target: NAD-dependent protein deacylase sirtuin-6 (Homo sapiens) (UniProt Q8N6T7); test: Inhibition of recombinant SIRT6 (unknown origin) using ETDK(Ca)AMC as substrate assessed as reduction in decanoylase activity after 2 hrs in presence of NAD+ by fluorescence assay; outline: as §1
Sequence of NAD-dependent protein deacylase sirtuin-6 (Homo sapiens) (Q8N6T7 whole entry): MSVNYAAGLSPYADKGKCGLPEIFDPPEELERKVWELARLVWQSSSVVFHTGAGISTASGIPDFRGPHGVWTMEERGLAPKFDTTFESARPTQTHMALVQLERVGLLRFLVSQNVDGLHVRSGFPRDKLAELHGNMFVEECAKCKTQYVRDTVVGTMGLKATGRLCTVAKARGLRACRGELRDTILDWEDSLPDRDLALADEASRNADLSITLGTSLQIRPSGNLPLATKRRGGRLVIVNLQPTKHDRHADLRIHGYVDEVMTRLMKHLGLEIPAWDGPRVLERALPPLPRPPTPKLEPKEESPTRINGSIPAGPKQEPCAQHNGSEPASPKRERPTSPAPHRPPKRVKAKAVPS

[9] = target: T3, NAD-dependent protein deacetylase sirtuin-3, mitochondrial (Homo sapiens) (UniProt Q9NTG7); test: Inhibition of recombinant SIRT3 (unknown origin) using ETDK(Ca)AMC as substrate assessed as reduction in decanoylase activity after 2 hrs in presence of NAD+ by fluorescence assay; outline: as §1
T3 sequence (whole entry): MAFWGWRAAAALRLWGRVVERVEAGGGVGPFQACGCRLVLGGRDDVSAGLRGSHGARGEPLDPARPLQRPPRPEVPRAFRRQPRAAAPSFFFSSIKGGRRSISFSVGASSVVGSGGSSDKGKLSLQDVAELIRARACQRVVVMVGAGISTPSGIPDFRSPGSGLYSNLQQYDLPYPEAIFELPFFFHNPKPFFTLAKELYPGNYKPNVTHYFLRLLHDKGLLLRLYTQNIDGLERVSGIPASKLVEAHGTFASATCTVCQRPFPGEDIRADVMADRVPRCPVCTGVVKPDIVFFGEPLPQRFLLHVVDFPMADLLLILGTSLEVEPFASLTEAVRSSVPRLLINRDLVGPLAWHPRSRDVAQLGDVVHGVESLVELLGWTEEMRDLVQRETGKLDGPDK

[10] = target: T2, NAD-dependent protein deacetylase sirtuin-2; test: Inhibition of recombinant SIRT2 (unknown origin) using RLIK(Ac)AMC as substrate assessed as reduction in deacetylase activity after 2 hrs in presence of NAD+ by fluorescence assay; outline: as §1
[11] = target: T4, NAD-dependent protein deacetylase sirtuin-1 (Homo sapiens) (UniProt Q96EB6); test: Inhibition of recombinant SIRT1 (unknown origin) using ETDK(Ca)AMC as substrate assessed as reduction in decanoylase activity after 2 hrs in presence of NAD+ by fluorescence assay; outline: as §1
T4 sequence (whole entry): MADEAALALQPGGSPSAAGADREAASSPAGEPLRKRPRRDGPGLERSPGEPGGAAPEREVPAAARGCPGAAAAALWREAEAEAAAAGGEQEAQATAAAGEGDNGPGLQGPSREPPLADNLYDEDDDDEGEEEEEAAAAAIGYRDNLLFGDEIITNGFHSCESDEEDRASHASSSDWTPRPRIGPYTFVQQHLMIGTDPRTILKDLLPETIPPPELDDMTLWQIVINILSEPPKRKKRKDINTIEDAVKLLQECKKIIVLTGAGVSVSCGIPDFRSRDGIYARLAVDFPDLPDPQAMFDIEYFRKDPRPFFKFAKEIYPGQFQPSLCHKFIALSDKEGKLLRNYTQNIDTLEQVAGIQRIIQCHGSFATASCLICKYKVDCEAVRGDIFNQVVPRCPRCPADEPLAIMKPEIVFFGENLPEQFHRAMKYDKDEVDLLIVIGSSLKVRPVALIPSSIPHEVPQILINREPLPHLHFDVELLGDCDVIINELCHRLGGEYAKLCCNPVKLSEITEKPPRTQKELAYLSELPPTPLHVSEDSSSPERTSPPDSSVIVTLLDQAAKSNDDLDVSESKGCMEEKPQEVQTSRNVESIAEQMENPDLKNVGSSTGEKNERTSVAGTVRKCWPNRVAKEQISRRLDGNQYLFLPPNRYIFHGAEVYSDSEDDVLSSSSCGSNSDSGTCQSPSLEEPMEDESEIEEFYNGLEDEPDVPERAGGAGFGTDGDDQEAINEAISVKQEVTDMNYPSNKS

[12] = target: T3, NAD-dependent protein deacetylase sirtuin-3, mitochondrial (Homo sapiens); test: Inhibition of recombinant SIRT3 (unknown origin) using RLIK(Ac)AMC as substrate assessed as reduction in deacetylase activity after 2 hrs in presence of NAD+ by fluorescence assay; outline: as §1
[13] = target: T4, NAD-dependent protein deacetylase sirtuin-1 (Homo sapiens); test: Inhibition of recombinant SIRT1 (unknown origin) using RLIK(Ac)AMC as substrate assessed as reduction in deacetylase activity after 2 hrs in presence of NAD+ by fluorescence assay; outline: as §1
[14] = target: NAD-dependent protein deacylase sirtuin-6 (Homo sapiens) (UniProt Q8N6T7); test: Inhibition of recombinant SIRT6 (unknown origin) using RLIK(Ac)AMC as substrate assessed as reduction in deacetylase activity after 2 hrs in presence of NAD+ by fluorescence assay; outline: as §1

| SMILES | inhibition [1] [%] | inhibition [2] [%] | inhibition [3] [%] | inhibition [4] [%] | inhibition [5] | inhibition [6] | pIC50 [7] | inhibition [8] | inhibition [9] | pIC50 [10] | inhibition [11] | inhibition [12] | inhibition [13] | inhibition [14] |
| --- | --- | --- | --- | --- | --- | --- | --- | --- | --- | --- | --- | --- | --- | --- |
| Cc1cccc(Sc2ccc(NC(=O)CSc3nc(C)cc(C)n3)cc2)c1 | 65 | 76 | 54 | 70 | – | – | – | – | – | – | – | – | – | – |
| COc1cccc(Sc2ccc(NC(=O)CSc3nc(C)cc(C)n3)cc2)c1 | 80 | 85 | 70 | 80 | inactive | inactive | 5.08 | inactive | inactive | 6.15 | inactive | inactive | inactive | inactive |
| Cc1cc(C)nc(SCC(=O)Nc2ccc(Sc3cccc4ccccc34)cc2)n1 | 58 | 53 | 42 | 42 | – | – | – | – | – | – | – | – | – | – |
| Cc1cc(C)nc(SCC(=O)Nc2cccc(Sc3ccccc3)c2)n1 | 30 | 73 | 5 | 65 | – | – | 4.21 | – | – | 5.18 | – | – | – | – |
| Cc1cc(C)nc(SCC(=O)Nc2ccc(Sc3ccc(OC(F)(F)F)cc3)cc2)n1 | 63 | 60 | 23 | 40 | – | – | – | – | – | – | – | – | – | – |
| Cc1ccc(Sc2ccc(NC(=O)CSc3nc(C)cc(C)n3)cc2)cc1 | 70 | 63 | 10 | 30 | – | – | – | – | – | – | – | – | – | – |
| Cc1cc(C)nc(SCC(=O)Nc2ccc(Sc3ccc4ccccc4c3)cc2)n1 | 38 | 70 | 23 | 51 | – | – | – | – | – | – | – | – | – | – |
| Cc1cc(C)nc(SCC(=O)Nc2ccc(Sc3ccc(C(F)(F)F)cc3)cc2)n1 | 42 | 51 | 18 | 28 | – | – | – | – | – | – | – | – | – | – |
| Cc1cc(C)nc(SCC(=O)Nc2ccc(Sc3ccccc3)cc2)n1 | 53 | 80 | 38 | 70 | – | – | 4.94 | – | – | 5.88 | – | – | – | – |
| Cc1cc(C)nc(SCC(=O)Nc2ccc(Sc3cccc(C(F)(F)F)c3)cc2)n1 | 77 | 82 | 72 | 72 | inactive | inactive | 4.75 | inactive | inactive | 6.07 | inactive | inactive | inactive | inactive |
| Cc1cc(C)nc(SCC(=O)Nc2ccc([S+]([O-])c3ccccc3)cc2)n1 (stereo unspecified) | 23 | 40 | 4 | 5 | – | – | – | – | – | – | – | – | – | – |
| Cc1cc(C)nc(SCC(=O)Nc2ccc(S(=O)(=O)c3ccccc3)cc2)n1 | 18 | 50 | 5 | 8 | – | – | – | – | – | – | – | – | – | – |
| Cc1cc(C)nc(SCC(=O)Nc2ccc(Sc3ccsc3)cc2)n1 | 58 | 62 | 18 | 50 | – | – | – | – | – | – | – | – | – | – |
| COc1ccc(Sc2ccc(NC(=O)CSc3nc(C)cc(C)n3)cc2)cc1 | 58 | 65 | 20 | 55 | – | – | – | – | – | – | – | – | – | – |
| Cc1cc(C)nc(SCC(=O)Nc2ccc(Sc3cccnc3)cc2)n1 | 60 | 67 | 23 | 42 | – | – | – | – | – | – | – | – | – | – |
| CC(=O)c1ccc(Sc2ccc(NC(=O)CSc3nc(C)cc(C)n3)cc2)cc1 | 35 | 5 | 8 | 6 | – | – | – | – | – | – | – | – | – | – |
| Cc1cc(C)nc(SCC(=O)Nc2cccc(COc3ccccc3)c2)n1 | – | 76 | 32 | 53 | – | – | – | – | – | – | – | – | – | – |
